These compounds were tested against G protein-activated inward rectifier potassium channel 2 (Homo sapiens) + G protein-activated inward rectifier potassium channel 1 (Homo sapiens) (UniProt P48051+P48549) (assay: GIRK1/2 Tl+ flux activators after pertussis toxin – cell-based, HEK-293 hGIRK1/2, pertussis toxin-treated, thallium flux, FluoZin-2, mechanism study for GIRK activator project, dose response (AID 624042)). Conditions: HEK-293 hGIRK1/2 PTX-treated.
Procedure, shortened: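 System: PTX-treated HEK-293 rmGlu8/hGIRK1/2 stable cell line; medium: overnight pretreatment with 400 ng/mL pertussis toxin (PTX); also added: thallium stimulus containing EC20 glutamate; incubation: PTX pretreatment overnight at 37 °C, compounds 4 min before thallium; technique: thallium-flux fluorescence with FluoZin-2 AM dye, sampled at 1 Hz; controls: vehicle wells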

Sequence of G protein-activated inward rectifier potassium channel 2 (Homo sapiens) + G protein-activated inward rectifier potassium channel 1 (Homo sapiens) (P48051 whole entry, looked up): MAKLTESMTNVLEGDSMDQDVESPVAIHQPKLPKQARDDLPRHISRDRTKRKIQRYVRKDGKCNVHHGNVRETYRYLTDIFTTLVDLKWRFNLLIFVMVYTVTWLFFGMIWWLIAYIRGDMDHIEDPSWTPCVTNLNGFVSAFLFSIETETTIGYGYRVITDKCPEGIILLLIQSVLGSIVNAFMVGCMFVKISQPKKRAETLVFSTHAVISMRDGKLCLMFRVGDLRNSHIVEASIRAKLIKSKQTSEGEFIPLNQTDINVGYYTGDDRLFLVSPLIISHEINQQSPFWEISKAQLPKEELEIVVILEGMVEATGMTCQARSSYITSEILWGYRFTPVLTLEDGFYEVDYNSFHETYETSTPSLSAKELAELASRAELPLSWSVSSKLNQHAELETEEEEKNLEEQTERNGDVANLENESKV
Sequence of G protein-activated inward rectifier potassium channel 2 (Homo sapiens) + G protein-activated inward rectifier potassium channel 1 (Homo sapiens) (P48549 whole entry, looked up): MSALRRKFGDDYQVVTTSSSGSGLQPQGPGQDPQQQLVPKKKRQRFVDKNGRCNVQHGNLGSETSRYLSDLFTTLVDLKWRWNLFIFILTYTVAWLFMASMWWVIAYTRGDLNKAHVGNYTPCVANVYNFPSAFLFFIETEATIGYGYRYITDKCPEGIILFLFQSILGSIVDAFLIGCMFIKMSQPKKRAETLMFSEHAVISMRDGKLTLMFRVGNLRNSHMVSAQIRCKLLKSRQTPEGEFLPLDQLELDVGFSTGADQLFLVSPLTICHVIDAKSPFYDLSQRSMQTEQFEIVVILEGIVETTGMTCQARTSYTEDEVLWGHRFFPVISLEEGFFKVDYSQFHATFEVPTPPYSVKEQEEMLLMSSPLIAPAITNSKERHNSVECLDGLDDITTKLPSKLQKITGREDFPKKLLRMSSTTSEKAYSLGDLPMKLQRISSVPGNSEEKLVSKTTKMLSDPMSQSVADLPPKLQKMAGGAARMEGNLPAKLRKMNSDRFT

| SMILES | EC50 [µM] |
| --- | --- |
| CCOc1ccccc1Nc1nnc(Cc2ccccc2Cl)c(=O)[nH]1 | 1.86 |
| Cc1ccc(-c2nnn(CC(=O)NC3CC4CCC3C4)n2)cc1 (centres undefined) | 4.22 |
| Cc1ccc(NC(=O)Cc2ccccc2Cl)cc1S(=O)(=O)N(C)C | 2.18 |
| Cc1cc(NC(=O)Nc2ccccc2)n(-c2ccccc2)n1 | 3.62 |

Reference: PubChem BioAssay AID624042 (Vanderbilt High Throughput Screening Facility, 2012)
